Experimental findings from ChEMBL document CHEMBL3352339, “Implications of N-capped urea/thiourea and C-capped 3-(1-piperazinyl)-1,2-benzisothiazole with bridging Gly-Val/Phe-Gly-Val-Pro as therapeutic targets” (Eur J Med Chem, 2014) are described below.

The subject of data set [1] is Aspergillus flavus. Briefly: Antifungal activity against Aspergillus flavus incubated for 48 to 72 hrs by agar microdilution method. Type of data set: functional. The gist of the method:
(§1)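 MIC by microdilution against the fungal strain, limited to compounds showing significant zones in the diffusion assay. Bavistin was used as the reference.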

The next data set addresses Urease (Canavalia ensiformis, UniProt P07374). The experiment in a line: Inhibition of jack bean urease assessed as reduction in ammonia production incubated at 30 degC for 15 mins by indophenol method. The gist of the method:
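Inhibition of jack bean urease, with thiourea as the reference standard. IC50 values are the average of triplicate runs.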

The test system of data set [2] is Klebsiella pneumoniae. The experiment in a line: Antibacterial activity against Klebsiella pneumoniae incubated for 24 hrs by agar microdilution method. Type of data set: functional.
For data set [3], the system named is Xanthomonas oryzae. The experiment in a line: Antibacterial activity against Xanthomonas oryzae incubated for 24 hrs by agar microdilution method. The data set is classed as functional.
A short description of data set [4]: Antiglycation activity using bovine serum albumin incubated at 37 degC for 7 days by spectrofluorimetry. Type of data set: physicochemical. The gist of the method:
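Glycation of bovine serum albumin, with rutin as the reference standard. IC50 values are averages of triplicate runs.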

The subject of data set [5] is Fusarium oxysporum. Briefly: Antifungal activity against Fusarium oxysporum incubated for 48 to 72 hrs by agar microdilution method. Type of data set: functional. Summed up: as §1
For data set [6], the system named is Escherichia coli. Briefly: Antibacterial activity against Escherichia coli at 50 ug/mL incubated for 24 hrs by agar well diffusion method. The data set is classed as functional. The conditions noted are these: read-out: IZ. Summed up:
(§2)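 Agar well diffusion against the bacterial isolate, with streptomycin as the reference drug. Read-out is the average diameter (mm) of the growth-inhibition zone around the well.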
On the technique in general: Agar diffusion results depend on both activity and mobility in agar.

For data set [7], the system named is Aspergillus niger. Briefly: Antifungal activity against Aspergillus niger at 50 ug/mL incubated for 3 days by agar well diffusion method. Type of data set: functional. The conditions noted are these: 72 h, read-out: IZ. The gist of the method:
(§3)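 Fungal growth inhibition measured by agar well diffusion, with bavistin as the reference. Records the mean inhibition-zone diameter (mm) around each well.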

Data set [8] concerns Aspergillus niger. The experiment in a line: Antifungal activity against Aspergillus niger incubated for 48 to 72 hrs by agar microdilution method. The data set is classed as functional. The gist of the method:
as §1

Data set [9] has as its system Xanthomonas oryzae. The experiment in a line: Antibacterial activity against Xanthomonas oryzae at 50 ug/mL incubated for 24 hrs by agar well diffusion method. Type of data set: functional. The conditions noted are these: read-out: IZ.
In data set [10] the test system is Aspergillus flavus. Briefly: Antifungal activity against Aspergillus flavus at 50 ug/mL incubated for 3 days by agar well diffusion method. The conditions noted are these: 72 h, read-out: IZ. The data set is classed as functional. The gist of the method:
as §3

For data set [11], the system named is Escherichia coli. Briefly: Antibacterial activity against Escherichia coli incubated for 24 hrs by agar microdilution method. Type of data set: functional.
Data set [12] can be described thus: Inhibition of sheep stomach parietal cells gastric H+/K+-ATPase activity assessed as reduction in inorganic phosphorus production by Fiske Subbarow's method. The data set is classed as tissue-based, Ovis aries. The gist of the method:
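Inhibition of purified H+/K+-ATPase, with omeprazole as the reference. IC50 is the mean of triplicate runs.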

Data set [13] has as its system Fusarium verticillioides. Briefly: Antifungal activity against Fusarium moniliforme at 50 ug/mL incubated for 3 days by agar well diffusion method. The data set is classed as functional. To be noted: 72 h, read-out: IZ. The gist of the method: as §3
For data set [14], the system named is Fusarium verticillioides. The experiment in a line: Antifungal activity against Fusarium moniliforme incubated for 48 to 72 hrs by agar microdilution method. Type of data set: functional. The gist of the method:
as §1

For data set [15], the system named is Fusarium oxysporum. The experiment in a line: Antifungal activity against Fusarium oxysporum at 50 ug/mL incubated for 3 days by agar well diffusion method. Type of data set: functional. The conditions noted are these: 72 h, read-out: IZ. The gist of the method:
as §3

Data set [16] concerns Staphylococcus. Briefly: Antibacterial activity against Coagulase positive Staphylococcus incubated for 24 hrs by agar microdilution method. The data set is classed as functional.
In data set [17] the test system is Staphylococcus. The experiment in a line: Antibacterial activity against Coagulase positive Staphylococcus at 50 ug/mL incubated for 24 hrs by agar well diffusion method. Type of data set: functional. The conditions noted are these: read-out: IZ. Summed up: as §2
The subject of data set [18] is Klebsiella pneumoniae. The experiment in a line: Antibacterial activity against Klebsiella pneumoniae at 50 ug/mL incubated for 24 hrs by agar well diffusion method. Type of data set: functional. To be noted: read-out: IZ. Summed up: as §2

In general, IC50 refers to the point on the concentration scale where inhibition reaches its midpoint.

Values after ≈ are worked out from the molar mass of the structure shown. Starred links: 1 amine or outer side, 2 acyl side, 3 side chain; linkers in the order of their positions; H or OH if unused. Residues, ends and D or L forms follow the SMILES beside them. *: point of attachment. X1 = c1ccc2c(N3CCN(*)CC3)nsc2c1; NH(4-F-phenyl) = Fc1ccc(N*)cc1; NH(2-F-phenyl) = Fc1ccccc1N*; X2 = Fc1ccc(NC(=S)*)cc1; Boc = CC(C)(C)OC(=O)*; CO = O=C([*:1])[*:2]

Chain of Urease (P07374 whole entry): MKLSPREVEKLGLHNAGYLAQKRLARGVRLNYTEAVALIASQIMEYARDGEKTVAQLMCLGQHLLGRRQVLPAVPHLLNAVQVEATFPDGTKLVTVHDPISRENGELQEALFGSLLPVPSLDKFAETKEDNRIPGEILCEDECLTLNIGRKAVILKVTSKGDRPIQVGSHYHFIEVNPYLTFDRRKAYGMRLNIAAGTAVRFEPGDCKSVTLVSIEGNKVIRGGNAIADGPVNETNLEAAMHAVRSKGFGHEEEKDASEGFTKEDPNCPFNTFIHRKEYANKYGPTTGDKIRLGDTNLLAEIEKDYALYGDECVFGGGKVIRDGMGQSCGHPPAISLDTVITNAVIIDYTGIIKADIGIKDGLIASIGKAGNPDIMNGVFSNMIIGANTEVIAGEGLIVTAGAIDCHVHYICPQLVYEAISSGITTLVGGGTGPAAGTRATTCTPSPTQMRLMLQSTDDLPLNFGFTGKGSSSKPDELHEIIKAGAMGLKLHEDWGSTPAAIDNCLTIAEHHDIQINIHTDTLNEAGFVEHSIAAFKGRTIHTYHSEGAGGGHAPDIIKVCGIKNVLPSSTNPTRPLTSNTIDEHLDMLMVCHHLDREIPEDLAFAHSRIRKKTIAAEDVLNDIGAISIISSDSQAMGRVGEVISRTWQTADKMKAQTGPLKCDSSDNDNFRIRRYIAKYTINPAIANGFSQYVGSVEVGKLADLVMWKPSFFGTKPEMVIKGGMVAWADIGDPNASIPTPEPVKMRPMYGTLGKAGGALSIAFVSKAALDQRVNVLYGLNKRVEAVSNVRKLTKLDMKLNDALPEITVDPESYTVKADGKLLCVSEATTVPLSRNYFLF

With `CC(C)[C@H](NC(=O)CNC(=O)Nc1ccc(F)cc1)C(=O)NCC(=O)N[C@H](C(=O)N1CCC[C@H]1C(=O)N1CCN(c2nsc3ccccc23)CC1)C(C)C` ({NH(4-F-phenyl)-CO}-GVGVP-X1), the MIC with Aspergillus flavus [1] amounted to 14.5 µg/mL (≈ 18.9 µM); against Klebsiella pneumoniae [2], 11.2 µg/mL (≈ 14.7 µM); against Xanthomonas oryzae [3], 10.5 µg; in the data set with Fusarium oxysporum [5], 14.5 µg/mL (≈ 18.9 µM); in the data set with Aspergillus niger [8], 11.8 µg/mL (≈ 15.3 µM); against Escherichia coli [11], 12.8 µg/mL (≈ 16.6 µM). Moreover, the figures for the MIC against Fusarium verticillioides [14] and in the data set with Staphylococcus [16] were 13.5 µg/mL (≈ 17.6 µM) and 13.2 µg/mL (≈ 17.3 µM), respectively. The IC50 turned out to be 39 µM at Urease, 40 µM in [4] and 78 µM in data set [12] (read-out: IC50). Also, the zone of inhibition at 50 µg/mL came to 30 mm in the data set with Escherichia coli [6]; 33 mm in the data set with Aspergillus niger [7]; 27 mm in the data set with Xanthomonas oryzae [9]; 32 mm in the data set on Aspergillus flavus [10]; 34 mm with Fusarium verticillioides [13]; 30 mm in the data set on Fusarium oxysporum [15]. Besides, in the data set with Staphylococcus [17], the zone of inhibition at 50 µg/mL was found to be 29 mm.

Turning to `CC(C)[C@H](NC(=O)CNC(=O)Nc1ccccc1F)C(=O)NCC(=O)N[C@H](C(=O)N1CCC[C@H]1C(=O)N1CCN(c2nsc3ccccc23)CC1)C(C)C` ({NH(2-F-phenyl)-CO}-GVGVP-X1), the MIC against Aspergillus flavus [1] amounted to 17.8 µg/mL (≈ 23.2 µM); against Klebsiella pneumoniae [2] it was 17 µg/mL (≈ 22.2 µM); against Fusarium oxysporum [5], 16.8 µg/mL (≈ 21.9 µM); against Aspergillus niger [8] it was 16.8 µg/mL (≈ 21.9 µM); in the data set on Escherichia coli [11], 15.8 µg/mL (≈ 20.6 µM); against Fusarium verticillioides [14], 15.5 µg/mL (≈ 20.2 µM). In addition, in the data set with Staphylococcus [16], the MIC worked out at 16.8 µg/mL (≈ 21.9 µM). Moreover, the figures for the IC50 (at Urease; in data set [4]; in [12] (read-out: IC50)) were 42 µM, 54 µM and 100 µM, respectively. Besides, the zone of inhibition at 50 µg/mL in the data set with Escherichia coli [6] was determined as 25 mm; in the data set on Aspergillus niger [7], 25 mm; in the data set on Xanthomonas oryzae [9], 23 mm; in the data set on Aspergillus flavus [10] it was 24 mm; with Fusarium verticillioides [13] it was 26 mm; in the data set with Fusarium oxysporum [15], 22 mm. Also, the zone of inhibition at 50 µg/mL in the data set on Staphylococcus [17] is 25 mm.

As to `CC(C)[C@H](NC(=O)CNC(=O)OC(C)(C)C)C(=O)NCC(=O)N[C@H](C(=O)N1CCC[C@H]1C(=O)N1CCN(c2nsc3ccccc23)CC1)C(C)C` (Boc-GVGVP-X1), the half-maximal inhibitory concentration (IC50) at Urease was 295 µM; in [4] it was 250 µM; in data set [12], “Not Active”. Moreover, the zone of inhibition at 50 µg/mL was 6 mm in the data set on Escherichia coli [6]; 40.3 mm with Klebsiella pneumoniae [18]; 5 mm in the data set with Aspergillus niger [7]; 4 mm in the data set with Xanthomonas oryzae [9]; 4 mm in the data set with Aspergillus flavus [10]; 5 mm in the data set on Fusarium verticillioides [13]. Moreover, the results for the zone of inhibition at 50 µg/mL in the data set with Fusarium oxysporum [15] and in the data set with Staphylococcus [17] were 6 mm and 5 mm, respectively.

In the case of `CC(C)[C@H](NC(=O)CNC(=O)[C@H](Cc1ccccc1)NC(=O)CNC(=S)Nc1ccc(F)cc1)C(=O)N1CCC[C@H]1C(=O)N1CCN(c2nsc3ccccc23)CC1` (X2-GFGVP-X1), the MIC came to 10.2 µg/mL (≈ 12.3 µM) with Aspergillus flavus [1]; 8.5 µg/mL (≈ 10.2 µM) in the data set on Klebsiella pneumoniae [2]; 7.5 µg in the data set on Xanthomonas oryzae [3]; 11 µg/mL (≈ 13.3 µM) against Fusarium oxysporum [5]; 9.75 µg/mL (≈ 11.7 µM) in the data set on Aspergillus niger [8]; 9 µg/mL (≈ 10.8 µM) against Escherichia coli [11]. Besides, the MIC with Fusarium verticillioides [14] worked out at 9.75 µg/mL (≈ 11.7 µM); in the data set with Staphylococcus [16] it was 9 µg/mL (≈ 10.8 µM). The values for the IC50 (at Urease; in [4]; in data set [12] (read-out: IC50)) were 33 µM, 42 µM and 72 µM, respectively. The zone of inhibition at 50 µg/mL with Escherichia coli [6] stood at 35 mm; in the data set on Aspergillus niger [7] it was 35 mm; in the data set with Xanthomonas oryzae [9], 34 mm; with Aspergillus flavus [10], 36 mm; in the data set with Fusarium verticillioides [13], 36 mm; with Fusarium oxysporum [15] it was 35 mm. For the same compound, the zone of inhibition at 50 µg/mL in the data set with Staphylococcus [17] amounted to 35 mm.
